Data on 24 molecules can be found in ChEMBL document CHEMBL4765409, “Synthesis and biological evaluation of geniposide derivatives as potent and selective PTPlB inhibitors” (Eur J Med Chem, 2020).

The structures appear in SMILES notation.

Experiment [1] has as its target T1, Tyrosine-protein phosphatase non-receptor type 1 (Homo sapiens, UniProt P18031).
T1 sequence (P18031 whole entry): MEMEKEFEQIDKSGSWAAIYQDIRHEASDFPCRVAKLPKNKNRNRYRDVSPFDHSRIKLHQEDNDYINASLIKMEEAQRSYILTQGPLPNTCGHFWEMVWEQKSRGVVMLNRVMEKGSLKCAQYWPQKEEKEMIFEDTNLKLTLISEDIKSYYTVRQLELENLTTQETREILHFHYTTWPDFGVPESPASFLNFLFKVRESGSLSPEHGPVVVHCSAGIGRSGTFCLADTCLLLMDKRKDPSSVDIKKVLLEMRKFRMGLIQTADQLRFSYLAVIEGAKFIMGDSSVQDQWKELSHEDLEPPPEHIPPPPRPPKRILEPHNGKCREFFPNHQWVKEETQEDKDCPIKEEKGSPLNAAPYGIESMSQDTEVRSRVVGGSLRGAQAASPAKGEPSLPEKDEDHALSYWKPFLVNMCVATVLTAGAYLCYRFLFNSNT
As to the kind of experiment: Inhibition of recombinant human PTP1B using pNPP as substrate measured after 30 mins. The method in brief:
(§1)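 75 nM recombinant enzyme (PTP1B, TCPTP or SHP2) with 2.5 mM pNPP in 10 mM Tris, 25 mM NaCl, 1 mM EDTA, pH 7.1; compounds added from DMSO. Reaction run 30 min at room temperature, stopped with 2.0 N NaOH, pNP read at 405 nm. Sodium vanadate as positive control. IC50 from enzyme progress curves; means of triplicates, repeated twice.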

The target in experiment [2] is T2, Tyrosine-protein phosphatase non-receptor type 1 (Homo sapiens) (UniProt P18031).
T2 sequence (whole entry): T1 sequence (P18031 whole entry)
As to the kind of experiment: Inhibition of PTP1B in human HepG2 cells assessed as improvement in insulin-induced 2-NBDG uptake at 20 uM incubated for 24 hrs prior to compound washout followed by insulin stimulation for 20 mins and subsequent 2-NBDG addition measured after 60 mins by FACS analysis relative to control. The experiment is classed as cell-based. The method in brief: (§2)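 HepG2 cells in DMEM with 10% FBS and 1% penicillin-streptomycin, 5% CO2, 37 °C; 5×10^4 cells/well in 24-well plates. Compound exposure 24 h, then two PBS washes. Stimulated with 100 nM insulin for 20 min, then 50 μM 2-NBDG for 60 min. Uptake read by flow cytometry, FL1 channel; pioglitazone as positive control.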
In general terms: Flow cytometry measures light scatter and fluorescence of single cells or particles in a stream.

A further experiment deals with CHO. The experiment is described as follows: Cytotoxicity against CHO cells assessed as reduction in cell viability measured after 24 hrs by MTT assay. Format: cell-based. Particulars: Cricetulus griseus. The method in brief:
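CHO cells in DMEM with 10% FBS and 1% penicillin-streptomycin, 5% CO2, 37 °C; 5×10^3 cells/well seeded, treated after 24 h with varying compound concentrations for 24 h. MTT then added for 4 h at 37 °C in the dark, medium removed, formazan dissolved in DMSO, OD read at 490 nm.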
Background: Formazan colour is commonly taken as a measure of viable cells.

For experiment [3], the target named is T2, Tyrosine-protein phosphatase non-receptor type 1 (Homo sapiens). As to the kind of experiment: Inhibition of PTP1B in human HepG2 cells assessed as improvement in insulin-induced 2-NBDG uptake at 5 uM incubated for 24 hrs prior to compound washout followed by insulin stimulation for 20 mins and subsequent 2-NBDG addition measured after 60 mins by FACS analysis relative to control. The experiment is classed as cell-based. The method in brief: as §2

Experiment [4] shares this target. The experiment is described as follows: Inhibition of PTP1B in human HepG2 cells assessed as improvement in insulin-induced 2-NBDG uptake at 10 uM incubated for 24 hrs prior to compound washout followed by insulin stimulation for 20 mins and subsequent 2-NBDG addition measured after 60 mins by FACS analysis relative to control. Format: cell-based. The method in brief: as §2

The test system of the next experiment is CHO (Cricetulus griseus). As to the kind of experiment: Cytotoxicity against Chinese hamster CHO cells assessed as reduction in cell viability measured after 24 hrs by MTT assay.
Experiment [5] concerns the target T3, Tyrosine-protein phosphatase non-receptor type 2 (Homo sapiens, UniProt P17706).
T3 sequence (P17706 whole entry): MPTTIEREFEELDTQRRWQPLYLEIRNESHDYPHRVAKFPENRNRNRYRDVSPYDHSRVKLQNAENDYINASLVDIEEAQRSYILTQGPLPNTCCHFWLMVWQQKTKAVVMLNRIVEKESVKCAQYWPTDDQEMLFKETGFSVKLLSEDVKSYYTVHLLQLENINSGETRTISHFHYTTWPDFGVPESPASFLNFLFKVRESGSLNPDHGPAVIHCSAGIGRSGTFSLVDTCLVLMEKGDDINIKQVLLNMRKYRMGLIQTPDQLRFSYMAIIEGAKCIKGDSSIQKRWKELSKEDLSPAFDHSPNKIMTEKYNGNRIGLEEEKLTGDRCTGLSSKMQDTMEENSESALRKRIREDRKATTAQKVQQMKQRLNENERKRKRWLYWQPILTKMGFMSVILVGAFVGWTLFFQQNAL
The experiment is described as follows: Inhibition of recombinant human TCPTP using pNPP as substrate measured after 30 mins. The method in brief: as §1

For experiment [6], the target named is T4, Tyrosine-protein phosphatase non-receptor type 11 (Homo sapiens, UniProt Q06124).
T4 sequence (Q06124 whole entry): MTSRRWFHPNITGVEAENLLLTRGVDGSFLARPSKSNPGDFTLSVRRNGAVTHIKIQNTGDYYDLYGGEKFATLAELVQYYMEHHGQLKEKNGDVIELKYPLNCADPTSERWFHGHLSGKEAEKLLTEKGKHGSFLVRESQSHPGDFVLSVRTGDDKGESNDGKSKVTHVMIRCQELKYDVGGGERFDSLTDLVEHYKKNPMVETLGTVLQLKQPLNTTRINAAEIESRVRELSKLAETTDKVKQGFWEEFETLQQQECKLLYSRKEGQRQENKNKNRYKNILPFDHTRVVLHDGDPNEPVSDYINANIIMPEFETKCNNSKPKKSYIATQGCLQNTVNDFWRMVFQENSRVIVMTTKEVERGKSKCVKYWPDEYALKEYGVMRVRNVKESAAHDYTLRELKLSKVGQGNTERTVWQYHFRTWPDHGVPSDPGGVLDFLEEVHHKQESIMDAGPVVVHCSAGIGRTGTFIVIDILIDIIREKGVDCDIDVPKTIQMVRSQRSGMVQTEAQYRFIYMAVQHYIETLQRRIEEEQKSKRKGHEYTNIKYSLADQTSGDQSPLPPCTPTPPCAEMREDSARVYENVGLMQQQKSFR
As to the kind of experiment: Inhibition of recombinant SHP2 (unknown origin) using pNPP as substrate measured after 30 mins. The method in brief: as §1

The term IC50 denotes the concentration that gives 50% inhibition. As to `COC(=O)C1=CO[C@@H](OCc2ccccc2)[C@@H]2C(CO)=CC[C@H]12`, in experiment [1], the IC50 is 40.3 µM.
A word on the inhibition: it is how much of the control response was suppressed. Take `CCOS(=O)(=O)/C=C/c1ccc(CNC(=O)C2=CO[C@@H](O[C@@H]3O[C@H](COCc4ccccc4)[C@@H](OCc4ccccc4)[C@H](OCc4ccccc4)[C@H]3OCc3ccccc3)[C@@H]3C(COCc4ccccc4)=CC[C@H]23)cc1`: the inhibition was found to be 49.8% in experiment [2], 43.4% in experiment [3] and 36.5% in experiment [4]. In addition, the IC50 is greater than 200 µM with CHO, greater than 200 µM in the experiment on CHO (Cricetulus griseus) and 0.35 µM in experiment [1].
As to `O=C(Nc1ccc(-c2ccccc2)cc1)C1=CO[C@@H](O[C@@H]2O[C@H](CO)[C@@H](O)[C@H](O)[C@H]2O)[C@@H]2C(CO)=CC[C@H]12`, in experiment [1], the IC50 was 21.7 µM.
As to `CCOS(=O)(=O)/C=C/c1ccc(OCC2=CC[C@@H]3C(C(=O)Nc4ccc(Oc5ccccc5)cc4)=CO[C@@H](OC)[C@H]23)cc1`, the IC50 was greater than 200 µM with CHO, greater than 200 µM in the experiment with CHO (Cricetulus griseus) and 2.67 µM in experiment [1].
On to `CCOS(=O)(=O)/C=C/c1ccc(OCC2=CC[C@@H]3C(C(=O)Nc4ccc(Oc5ccc(-c6ccccc6)cc5)cc4)=CO[C@@H](OC)[C@H]23)cc1`, for which the inhibition was found to be 69.6% in experiment [2], 38.6% in experiment [3] and 68% in experiment [4]. The IC50 in the experiment on CHO is greater than 200 µM; in experiment [5] it was 0.95 µM; in experiment [6], 1.24 µM; with CHO (Cricetulus griseus) it was greater than 200 µM; in experiment [1], 0.43 µM.
`CCOS(=O)(=O)/C=C/c1ccc(OCC2=CC[C@@H]3C(C(=O)Nc4ccc(Oc5ccc6ccccc6c5)cc4)=CO[C@@H](OC)[C@H]23)cc1`: the IC50 with CHO was greater than 200 µM; with CHO (Cricetulus griseus), greater than 200 µM; in experiment [1], 0.75 µM.
Turning to `COc1ccccc1NC(=O)C1=CO[C@@H](O[C@@H]2O[C@H](CO)[C@@H](O)[C@H](O)[C@H]2O)[C@@H]2C(CO)=CC[C@H]12`, the IC50 in experiment [1] worked out at 50.8 µM.
Consider `CCc1ccc(CCOc2ccc(CC3SC(=O)NC3=O)cc2)nc1` (centres undefined), for which the inhibition worked out at 63.5% in experiment [2], 33.8% in experiment [3] and 46% in experiment [4].
`COC(=O)C1=CO[C@@H](O[C@@H]2O[C@H](COCc3ccccc3)[C@@H](OCc3ccccc3)[C@H](OCc3ccccc3)[C@H]2OCc2ccccc2)[C@@H]2C(COCc3ccccc3)=CC[C@H]12`: the figures for the IC50 (with CHO; in the experiment on CHO (Cricetulus griseus); in experiment [1]) were 42 µM, greater than 200 µM and 0.68 µM, respectively.
On to `CC(C)(C)c1ccc(Oc2ccc(NC(=O)C3=CO[C@@H](O[C@@H]4O[C@H](CO)[C@@H](O)[C@H](O)[C@H]4O)[C@@H]4C(CO)=CC[C@H]34)cc2)cc1`, for which the IC50 in experiment [5] was greater than 100 µM; in experiment [6] it was greater than 100 µM; in experiment [1], 17.7 µM.
Turning to `O=C(Nc1ccccc1F)C1=CO[C@@H](O[C@@H]2O[C@H](CO)[C@@H](O)[C@H](O)[C@H]2O)[C@@H]2C(CO)=CC[C@H]12`, the IC50 in experiment [1] worked out at 20.8 µM.
Same read-out and setting: to `O=C(Nc1ccc(Oc2ccccc2)cc1)C1=CO[C@@H](O[C@@H]2O[C@H](CO)[C@@H](O)[C@H](O)[C@H]2O)[C@@H]2C(CO)=CC[C@H]12` belongs 25.2 µM.
With `CCOS(=O)(=O)/C=C/c1ccc(OCC2=CC[C@@H]3C(C(=O)Nc4ccc(Oc5ccc(Br)cc5Cl)cc4)=CO[C@@H](OC)[C@H]23)cc1`, the IC50 is greater than 200 µM in the experiment with CHO, greater than 200 µM in the experiment with CHO (Cricetulus griseus) and 1.05 µM in experiment [1].
Take `O=C(O)C1=CO[C@@H](O[C@@H]2O[C@H](COCc3ccccc3)[C@@H](OCc3ccccc3)[C@H](OCc3ccccc3)[C@H]2OCc2ccccc2)[C@@H]2C(COCc3ccccc3)=CC[C@H]12`: the IC50 is greater than 200 µM in the experiment on CHO; 1.32 µM in experiment [5]; 3.32 µM in experiment [6]; greater than 200 µM in the experiment with CHO (Cricetulus griseus); 0.38 µM in experiment [1].
Consider `O=C(Nc1ccccc1)C1=CO[C@@H](O[C@@H]2O[C@H](CO)[C@@H](O)[C@H](O)[C@H]2O)[C@@H]2C(CO)=CC[C@H]12`, for which the IC50 in experiment [1] is greater than 100 µM.
Consider `CCOS(=O)(=O)/C=C/c1ccc(OCC2=CC[C@@H]3C(C(=O)Nc4ccc(Oc5ccccc5)cc4)=CO[C@@H](OCc4ccccc4)[C@H]23)cc1`, for which the figures for the IC50 (with CHO; in the experiment with CHO (Cricetulus griseus); in experiment [1]) were 62 µM, greater than 200 µM and 0.99 µM, respectively.
As to `COC(=O)C1=CO[C@@H](OC)[C@@H]2C(CO)=CC[C@H]12`, the IC50 in experiment [1] amounted to 236 µM.
On to `CCOS(=O)(=O)/C=C/c1ccc(OCC2=CC[C@@H]3C(C(=O)Nc4ccc(Oc5ccc(Br)cc5Cl)cc4)=CO[C@@H](OCc4ccccc4)[C@H]23)cc1`, for which the inhibition in experiment [2] stood at 64.4%; in experiment [3], 43.8%; in experiment [4] it was 68.3%. Also, the half-maximal inhibitory concentration (IC50) in the experiment on CHO is greater than 200 µM; in experiment [5], 1.29 µM; in experiment [6] it was 3.97 µM; in the experiment with CHO (Cricetulus griseus) it was greater than 200 µM; in experiment [1], 0.41 µM.
Turning to `O=C(Nc1ccc(Oc2ccccc2)cc1)C1=CO[C@@H](O[C@@H]2O[C@H](COCc3ccccc3)[C@@H](OCc3ccccc3)[C@H](OCc3ccccc3)[C@H]2OCc2ccccc2)[C@@H]2C(COCc3ccccc3)=CC[C@H]12`, the IC50 is greater than 200 µM in the experiment with CHO, greater than 200 µM in the experiment on CHO (Cricetulus griseus) and 0.4 µM in experiment [1].
Take `CCO[C@@H]1OC=C(C(=O)OC)[C@H]2CC=C(CO)[C@@H]12`: the IC50 in experiment [1] is 64.7 µM.
`CCc1ccccc1NC(=O)C1=CO[C@@H](O[C@@H]2O[C@H](CO)[C@@H](O)[C@H](O)[C@H]2O)[C@@H]2C(CO)=CC[C@H]12`: the concentration for half-maximal inhibition (IC50) is greater than 100 µM in experiment [5], greater than 100 µM in experiment [6] and 18.3 µM in experiment [1].
As to `CCOS(=O)(=O)/C=C/c1ccc(OCC2=CC[C@@H]3C(C(=O)OC)=CO[C@@H](OCc4ccccc4)[C@H]23)cc1`, the 50% inhibitory concentration (IC50) in experiment [1] came out at 13.2 µM.
Consider `COC(=O)C1=CO[C@@H](O[C@@H]2O[C@H](CO)[C@@H](O)[C@H](O)[C@H]2O)[C@@H]2C(CO)=CC[C@H]12` [GENIPOSIDE], for which the IC50 in experiment [5], in experiment [6] and in experiment [1] was greater than 500 µM throughout.
Turning to `COC(=O)C1=CO[C@@H](O)[C@@H]2C(CO)=CC[C@H]12` [GENIPIN], the IC50 in experiment [5], in experiment [6] and in experiment [1] was greater than 500 µM throughout.
